Compound activity deposited in PubChem by Broad Institute.
T cruzi growth-1: T. cruzi proliferation inhibition. T. cruzi beta-gal in NIH3T3, GalScreen luminescence, 90 h. inhibition, % at 8.34 µM. 77,000 tested, 5.9% active. AID 624255;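 active = mean inhibition above about 93%, with at least 55% of replicates each passing it, limit read from the data, passing the limit was not always enough; inconclusive = only one of those two conditions holds; inactive = neither condition holds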
GASC1 inh: blocks human GASC-1 (KDM4C) demethylase activity | Q9H3R0 | GST-KDM4C 2-372, H3K9me3 peptide, LANCE TR-FRET | inhibition, % at 12.5 µM | 96,000 tested, 0.15% active;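 active = mean replicate inhibition above about 25%, with at least 55% of replicates also reaching it, limit read from the data, passing the limit was not always enough; inconclusive = only one of those two conditions met; inactive = neither condition met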
Target sequence (Q9H3R0 2-372 limits assumed): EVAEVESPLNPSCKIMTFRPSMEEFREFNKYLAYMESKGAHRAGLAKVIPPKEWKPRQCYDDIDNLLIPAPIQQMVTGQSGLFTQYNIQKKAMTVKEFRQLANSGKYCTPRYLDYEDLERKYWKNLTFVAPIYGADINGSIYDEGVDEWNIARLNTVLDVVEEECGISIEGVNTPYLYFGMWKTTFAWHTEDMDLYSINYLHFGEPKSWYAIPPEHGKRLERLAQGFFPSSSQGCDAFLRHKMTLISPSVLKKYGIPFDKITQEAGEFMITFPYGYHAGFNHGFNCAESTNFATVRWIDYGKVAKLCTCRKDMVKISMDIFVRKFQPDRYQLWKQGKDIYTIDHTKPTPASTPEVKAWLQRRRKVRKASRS
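System – N-terminal GST-fused human GASC-1 (KDM4C) fragment, residues 2-372 · Input – enzyme final amount 10 nM · Technique – LANCE TR-FRET, Eu antibody, ULight-streptavidin, EDTA, ex 340 nm, em 618/671 nm · Medium – HEPES buffer, pH 7.5, plus ascorbate · Incubation – enzyme reaction 30 min, then detection 60 min, both room temperature · Reagent – H3K9me3 peptide with Fe(II)/2OG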
IDH1 R132H inh: blocks human IDH1 R132H reductase activity; O75874; diaphorase/resazurin fluorescence, 60 min; inhibition, % at 10 µM; 70,000 tested, 0.18% active; AID 624101; in the data active = inhibition above about 34%; inconclusive = no clear call, values can overlap the other calls; inactive = below about 11%;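 also: 0% = DMSO and 100% = no enzyme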
T cruzi growth-2: blocks T. cruzi growth in NIH3T3 host cells. 5,600 tested, 72% active. T. cruzi beta-gal in NIH3T3, GalScreen luminescence, 90 h. shares compounds with T cruzi growth-1. inhibition, % at 8.35 µM;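 active = mean replicate inhibition above about 95% and at least 55% of replicates individually reaching it, limit read from the data; inconclusive = only one of the two criteria is met; inactive = neither criterion is met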
T cruzi growth-3: blocks T. cruzi growth in NIH3T3 host cells | T. cruzi beta-gal in NIH3T3, GalScreen luminescence, 90 h | 5,600 tested, 21% active | inhibition, % at 2.09 µM | shares compounds with T cruzi growth-1;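 active = mean inhibition above about 95%, with at least 55% of replicates also reaching it, limit read from the data; inconclusive = meets just one of the two conditions; inactive = meets neither condition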;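 also: plate controls were neutral control median for no effect and positive control median for full effect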
NIH3T3 tox: cytotoxicity in mouse NIH/3T3 fibroblasts | shares compounds with T cruzi growth-1 | NIH/3T3 viability, CellTiter-Glo ATP luminescence, 90 h | cytotoxicity (signal decrease), % at 8.35 µM | 5,600 tested, 14% active | AID 651742;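 active = mean signal decrease across replicates above about 35% based on untreated-well scatter, with enough replicates individually passing, limit read from the data; inconclusive = no rule stated though some were filed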;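 also: 0% = median of neutral control wells and 100% = median of positive control wells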
3T3 cytotox 2: kills mouse NIH/3T3 fibroblasts; shares compounds with T cruzi growth-1; NIH/3T3 viability, CellTiter-Glo ATP luminescence, 90 h; inhibition, % at 24.9 µM; 5,600 tested, 56% active; AID 651744;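 active = mean loss of cell viability signal at or above a set limit, and enough replicates individually reaching it; inconclusive = meets only the mean limit or only the replicate share; inactive = meets neither condition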;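 also: 0% = median of neutral control wells and 100% = median of positive control wells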
Active calls of the source: *; u = inconclusive; x = no result shown; ! = not active in a repeat. Only a selection was taken, and hits are over-represented in it overall.

SMILES	T cruzi growth-1	GASC1 inh	IDH1 R132H inh	T cruzi growth-2	T cruzi growth-3	NIH3T3 tox	3T3 cytotox 2
COc1ccc(C#Cc2cnc3c(c2)C(=O)N([C@H](C)CO)C[C@@H](C)[C@H](CN(C)C)O3)cc1	44	-1	0	x	x	x	x
C[C@@H]1CCCCO[C@H](CN(C)S(=O)(=O)c2ccc(F)cc2)[C@H](C)CN([C@@H](C)CO)C(=O)c2cc(NS(=O)(=O)c3ccc(F)cc3)ccc2O1	110*	-3	x	113*	81	2	4
C[C@H]1CCCCO[C@H](CN(C)S(=O)(=O)c2ccccc2)[C@@H](C)CN([C@@H](C)CO)C(=O)c2cc(NC(=O)Nc3ccc(C(F)(F)F)cc3)ccc2O1	u	0	3	109*	117*	7	4
O=C(CN1CCOCC1)NCC[C@@H]1CC[C@H](NC(=O)Nc2ccc(F)cc2)[C@H](CO)O1	-28	0	0	x	x	x	x
CCCC#Cc1ccc2c(c1)O[C@@H](CN(C)C(=O)C1CCC1)[C@@H](C)CN([C@@H](C)CO)S2(=O)=O	105*	-1	-2	110*	42	-22	-37
O=C(C[C@@H]1C[C@@H]2c3cc(NC(=O)Nc4ccc(C(F)(F)F)cc4)ccc3O[C@@H]2[C@H](CO)O1)NCc1cc(F)ccc1F	37	-1	0	x	x	x	x
COc1ccc(NC(=O)N(C)C[C@H]2OCCCC[C@@H](C)Oc3ccc(NS(=O)(=O)c4ccccc4)cc3C(=O)N([C@@H](C)CO)C[C@@H]2C)cc1	79	0	-3	x	x	x	x
C[C@H](CO)N1C[C@H](C)[C@H](CN(C)Cc2ccncc2)Oc2cc(-c3ccccc3F)ccc2S1(=O)=O	106*	1	x	93	91	59*	76*
CCCNC(=O)N(C)C[C@H]1Oc2ncc(C#Cc3ccccc3F)cc2C(=O)N([C@H](C)CO)C[C@H]1C	66	-1	-3	x	x	x	x
C[C@@H]1CN([C@@H](C)CO)C(=O)Cc2cc(NC(=O)Nc3ccccc3)ccc2O[C@@H]1CN(C)Cc1ccncc1	57	-1	23	x	x	x	x
C[C@H]1CN([C@@H](C)CO)C(=O)c2cccc(NC(=O)CCCCCC(=O)Nc3ccccc3N)c2O[C@H]1CN(C)S(=O)(=O)c1ccc(Cl)cc1	101*	-3	x	106*	76	-2	5
Cc1cccc(-c2ccc([C@@H]3[C@@H](CO)N4CCCCN(S(=O)(=O)c5cccc(C)c5)C[C@@H]34)cc2)c1	89	0	x	x	x	x	x
CCCNC(=O)[C@@H]1[C@@H](CO)[C@@H]2Cn3c(cccc3=O)[C@H]1N2CCC(F)(F)F	94*	0	x	u	-26	11	-7
N#C[C@@H]1[C@H](c2ccccc2)[C@H](CO)N1S(=O)(=O)c1ccc(F)cc1	33	-3	x	x	x	x	x
CC(C)C#Cc1ccc2c(c1)O[C@H](CN(C)Cc1cccnc1)[C@@H](C)CN([C@H](C)CO)S2(=O)=O	107*	10	2	108*	104*	-21	102*
C[C@@H]1CN([C@H](C)CO)C(=O)c2cccc(NC(=O)Nc3ccc4c(c3)OCO4)c2O[C@H]1CN(C)Cc1ccc(C(=O)O)cc1	-6	4	x	x	x	x	x
Cc1ccc2cccc(OCC(=O)Nc3ccc(C)c([N+](=O)[O-])c3)c2n1	x	x	3	x	x	x	x
C[C@H](CO)N1C[C@H](C)[C@@H](CN(C)S(=O)(=O)c2ccc(C#N)cc2)OCc2ccccc2-c2c(n(C)c3ccccc23)C1=O	u	-1	x	112*	71	14	19
O=C(NC1CCCC1)N1CCCCN2[C@H](CO)[C@H](c3ccc(-c4ccccc4)cc3)[C@H]2C1	104*	-1	x	84	86	2	104*
CSc1nc(N2CCCCC2)c2c(c1C#N)CCCC2	x	x	0	x	x	x	x
COc1ccc(-c2ccc3n(c2=O)C[C@H]2[C@H](CO)[C@@H](C(=O)Nc4ccccc4)N(C)[C@@H]32)cc1	x	6	x	x	x	x	x
C[C@H](CO)N1C[C@H](C)[C@H](CN(C)S(=O)(=O)c2cccc(F)c2)Oc2cc(C#CCN(C)C)ccc2S1(=O)=O	x	4	0	x	x	x	x
C[C@@H]1CCCCO[C@H](CN(C)Cc2ccncc2)[C@H](C)CN([C@H](C)CO)C(=O)c2cc(NS(C)(=O)=O)ccc2O1	8	2	5	x	x	x	x
O=C(C[C@@H]1C[C@H]2c3cc(NC(=O)c4ccc5c(c4)OCO5)ccc3O[C@H]2[C@H](CO)O1)NCc1ccc(Cl)cc1	74	-3	-2	x	x	x	x
CC(C)NC(=O)N(C)C[C@@H]1OCCCC[C@H](C)Oc2ccc(NC(=O)Nc3ccc(F)cc3)cc2C(=O)N([C@@H](C)CO)C[C@@H]1C	8	-1	1	x	x	x	x
SMILES	T cruzi growth-1	GASC1 inh	IDH1 R132H inh	T cruzi growth-2	T cruzi growth-3	NIH3T3 tox	3T3 cytotox 2
CC(C)NC(=O)Nc1ccc2c(c1)C(=O)N([C@H](C)CO)C[C@@H](C)[C@H](CN(C)C(=O)C1CCCCC1)OCCCC[C@@H](C)O2	62	1	0	x	x	x	x
Cc1ccc(S(=O)(=O)N(C)C[C@H]2OCCCC[C@H](C)Oc3ccc(NS(=O)(=O)c4ccc(F)cc4)cc3C(=O)N([C@H](C)CO)C[C@H]2C)cc1	116*	-1	x	98*	72	-33	40*
COc1ccc(S(=O)(=O)N(C)C[C@H]2OCCCC[C@H](C)Oc3ccc(NC(=O)C4CCCCC4)cc3C(=O)N([C@H](C)CO)C[C@@H]2C)cc1	60	-2	x	x	x	x	x
C[C@@H]1CN([C@H](C)CO)C(=O)c2cc(NC(=O)C3CCCCC3)ccc2O[C@@H](C)CCCCO[C@H]1CN(C)Cc1ccncc1	103*	0	3	65	32	0	3
CC(C)CC#Cc1ccc2c(c1)O[C@@H](CN(C)Cc1ccccn1)[C@H](C)CN([C@H](C)CO)S2(=O)=O	123*	5	-1	104*	65	19	105*
N#C[C@@H]1[C@H](c2ccc(C3=CCCC3)cc2)[C@H](CO)N1C(=O)Cc1ccncc1	72	-2	x	x	x	x	x
O=C(c1ccccn1)N1C[C@@H]2[C@H](c3ccccc31)[C@@H](CO)N2C(=O)Nc1ccccc1Cl	1	-1	x	x	x	x	x
CCCC#Cc1ccc([C@@H]2[C@H](CO)N3CCCCN(Cc4cncnc4)C[C@@H]23)cc1	42	-1	x	x	x	x	x
C[C@@H]1CCCCO[C@H](CN(C)C(=O)Nc2ccc(C(F)(F)F)cc2)[C@@H](C)CN([C@H](C)CO)C(=O)c2cc(N(C)C)ccc2O1	89	-1	1	x	x	x	x
CN1C(=O)c2cc(NC(=O)c3cnccn3)ccc2OC[C@@H]2O[C@H](CC(=O)N[C@H]3CCN(Cc4ccccc4)C3)CC[C@@H]21	109*	0	x	95*	u	-13	2
O=C(C[C@@H]1CC[C@H]2[C@@H](COC[C@@H](O)CN2C(=O)Nc2cc(Cl)cc(Cl)c2)O1)N1CCOCC1	27	-1	x	x	x	x	x
